According to ChEMBL document CHEMBL1145100, “Structure-activity relationship of imidazo[1,2-a]pyridines as ligands for detecting beta-amyloid plaques in the brain” (J Med Chem, 2003):

Molecular target: Amyloid-beta precursor protein (Homo sapiens, UniProt P05067)
Experiment: Inhibition constant against [125I]-7 (TZDM) binding to Amyloid beta 1-40 aggregates
Method in brief: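 Abeta40 peptide aggregated at 0.5 mg/mL in pH 7.4 buffer (10 mM sodium phosphate, 1 mM EDTA), 37 °C for 36-42 h with shaking. Competition in 1 mL of 40% EtOH: fibrils 10-50 nM final, radiotracer 0.05 nM, inhibitors 10^-5 to 10^-10 M. Nonspecific binding with 2 µM thioflavin-T. Incubated 3 h at room temperature, then GF/B filtration with 10% ethanol washes and gamma counting. Ki from nonlinear regression.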

Chain of Amyloid-beta precursor protein (P05067 whole entry): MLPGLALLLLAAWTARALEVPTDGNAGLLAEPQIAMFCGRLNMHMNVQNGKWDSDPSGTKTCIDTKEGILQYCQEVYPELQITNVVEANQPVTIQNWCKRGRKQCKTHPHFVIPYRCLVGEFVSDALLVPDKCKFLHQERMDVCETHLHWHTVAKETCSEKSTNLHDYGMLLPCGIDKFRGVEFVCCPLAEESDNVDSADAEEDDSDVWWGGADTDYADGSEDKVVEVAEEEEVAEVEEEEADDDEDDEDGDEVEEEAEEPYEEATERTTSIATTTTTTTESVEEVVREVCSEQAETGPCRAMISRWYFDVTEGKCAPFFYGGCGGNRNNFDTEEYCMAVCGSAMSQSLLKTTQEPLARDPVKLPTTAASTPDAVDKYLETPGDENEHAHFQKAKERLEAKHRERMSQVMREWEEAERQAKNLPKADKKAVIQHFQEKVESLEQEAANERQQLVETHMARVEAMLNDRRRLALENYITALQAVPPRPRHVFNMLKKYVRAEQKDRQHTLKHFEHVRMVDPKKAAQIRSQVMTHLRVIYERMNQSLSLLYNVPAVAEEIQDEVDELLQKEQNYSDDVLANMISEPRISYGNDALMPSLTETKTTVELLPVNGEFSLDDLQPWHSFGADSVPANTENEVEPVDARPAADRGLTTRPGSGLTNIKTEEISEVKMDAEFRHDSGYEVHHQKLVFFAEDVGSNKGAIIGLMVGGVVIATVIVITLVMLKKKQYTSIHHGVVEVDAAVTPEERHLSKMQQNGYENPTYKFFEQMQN

Question: Which Ki does the source give for `CN(C)c1ccc(-c2nc3ccc(I)cn3c2I)cc1` here?
Answer: > 2 µM
